Compounds with a hit are over-represented: about 2.2% of the library has one in this group of screens.
GAA850 FXN act: FXN promoter activators, primary screen, cell-based, luciferase luminescence, HEK293 lucGAA850; HEK293 lucGAA850 FXN promoter luciferase reporter, 24 h; percent of 10 µM SAHA response; activation, % at 6 µM; 360,000 compounds, 0.56% hits;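 active = activation above the average of all compounds screened plus 3 SD, cutoff fixed separately per campaign, cut at about 7.5% in these data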;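 also: 0% = DMSO wells and 100% = 10 µM SAHA wells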
V-ATPase pHluor: regulators of yeast V-ATPase proton pumping, primary screen, pHLuorin cytosolic pH fluorescence; S. cerevisiae; response, % at 10 µM; 350,000 compounds, 0.37% hits; in the data active = response mostly above about 7.3%, no sharp cut-off; inactive = mostly below about 5.4%; also: actives read high
HIV Env fusion: inhibitors of HIV-1 Env-driven cell-cell fusion, primary screen, HeLa-JRFL effector, CEM21 target cells, luciferase; inhibition, % at 12.3 µM; 360,000 compounds, 1.1% hits; AID 651610, 2012;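 active = mean replicate inhibition score of at least 50 and every replicate individually at or above 50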;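 also: 0% = plate neutral controls and 100% = maraviroc near 300 nM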
NR2E3 ag-1: inhibitors of NR2E3-RetCOR corepressor binding, primary screen, NR2E3 agonist project, biochemical, TR-FRET, GST-NR2E3, biotin-RetCOR | inhibition of corepressor binding, % at 4.78 µM | AID 2300, 2010 | 320,000 compounds, 0.12% hits | 1536-well;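 active = percent inhibition above the cutoff of mean plus 3 SD of all tested compounds, set per screening campaign, cut at about 20% in these data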;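 also: 0% = DMSO wells and 100% = biotin wells as full block of FRET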
Target sequence (Q9Y5X4 whole entry, looked up): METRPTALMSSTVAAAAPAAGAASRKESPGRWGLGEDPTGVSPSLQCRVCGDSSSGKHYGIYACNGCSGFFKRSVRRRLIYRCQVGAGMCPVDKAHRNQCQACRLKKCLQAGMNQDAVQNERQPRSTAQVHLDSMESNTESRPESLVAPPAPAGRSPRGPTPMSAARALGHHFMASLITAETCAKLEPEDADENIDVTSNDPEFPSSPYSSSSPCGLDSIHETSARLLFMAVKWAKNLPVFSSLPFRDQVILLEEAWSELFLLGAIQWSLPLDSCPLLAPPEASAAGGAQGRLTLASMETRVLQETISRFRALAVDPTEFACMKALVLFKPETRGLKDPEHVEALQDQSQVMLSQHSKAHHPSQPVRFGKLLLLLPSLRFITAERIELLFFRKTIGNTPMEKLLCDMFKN
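System: GST-tagged NR2E3 plus biotinylated RetCOR corepressor; Amount: 1.35 nM GST-tagged NR2E3 final; Dosing: single nominal compound dose of 4.8 µM; Schedule: 5 h incubation at 4 °C; Technique: TR-FRET with europium anti-GST and streptavidin-D2, 340 nm excitation; Controls: biotin wells as high control, 0.6% DMSO wells as low control.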
NR2E3 ag-2: NR2E3 agonists in two-hybrid cells, primary screen, cell-based, luminescence, CHO-S, Gal4-NCOR/VP16-NR2E3; luciferase; inhibition of corepressor binding, % at 3.98 µM; 360,000 compounds, 0.35% hits; Photoreceptor-specific nuclear receptor (Homo sapiens), Q9Y5X4;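 active = inhibition above the mean of all tested compounds plus 3 SD, cut at about 70% in these data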;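 also: 0% = DMSO with NR2E3 transfected cells and 100% = cells lacking NR2E3 construct; higher means lower luciferase signal from less NR2E3 corepressor binding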
GalR3 antagonist: GalR3 antagonists in HEK293 cells, primary screen, cell-based, fluorescence readout. inhibition, % at 3 µM. HEK293 GalR3-CNG cAMP membrane potential fluorescence; galR3 body fused to GalR1 C-terminus. 360,000 compounds, 0.44% hits. AID 651719, 2012;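 active = inhibition above the screen-wide average plus 3 SD, cut at about 13% in these data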;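 also: forskolin and galanin both at EC90 stimulate the cells; cAMP rise reported by CNG channel membrane potential dye signal; 0% = forskolin plus galanin with DMSO and 100% = forskolin alone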
Target sequence (O60755 1-299 limits assumed): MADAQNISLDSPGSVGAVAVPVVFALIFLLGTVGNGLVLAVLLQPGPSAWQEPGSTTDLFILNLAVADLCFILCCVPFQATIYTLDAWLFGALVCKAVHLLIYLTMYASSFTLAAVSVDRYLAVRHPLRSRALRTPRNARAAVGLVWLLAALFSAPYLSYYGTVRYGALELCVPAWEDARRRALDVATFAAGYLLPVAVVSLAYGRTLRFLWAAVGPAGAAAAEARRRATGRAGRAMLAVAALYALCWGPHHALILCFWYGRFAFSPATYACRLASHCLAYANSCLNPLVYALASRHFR
GalR3 conf: GalR3 antagonist hit confirmation, cell-based, fluorescence, triplicate; AID 652245, 2013; inhibition, % at 3 µM; HEK293 GalR3 CNG cAMP biosensor, membrane potential fluorescence; galR3 fused to GalR1 carboxy tail; challenged with forskolin and galanin at EC90; 1,600 compounds, 59% hits; shares compounds with GalR3 antagonist;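 active = inhibition above the primary screen's cutoff, the mean inhibition of all screened compounds plus 3 SD, cut at about 13% in these data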;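 also: 0% = forskolin plus galanin and 100% = forskolin alone with DMSO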
HEK-CNG parental: nonspecific cAMP agonists in parental HEK-CNG cells, counter-screen for GalR3 antagonist project, cell-based, fluorescence, high throughput; shares compounds with GalR3 antagonist; HEK293-CNG parental cells, cAMP membrane potential fluorescence; normalised: DMSO wells 0%, forskolin wells 100%; activation, % at 3 µM; 1,600 compounds, 10% hits; AID 652268, 2013; in the data active = activation above about 1.3%
Active calls of the source: *; . = no result given; [ ] = dose if it differs, or a comment.

SMILES | GAA850 FXN act | V-ATPase pHluor | HIV Env fusion | NR2E3 ag-1 | NR2E3 ag-2 | GalR3 antagonist | GalR3 conf | HEK-CNG parental
O=C(Nc1cccc(F)c1)C1CCCN(S(=O)(=O)c2ccc(-n3cnnn3)cc2)C1 (stereo not given) | 0 | -1 | 8 | -1 | 3 | 14* | 0 | -1
COc1ccccc1CNC(=O)c1cnn2c(C(F)F)cc(C)nc12 | 4 | -1 | -15 | 0 | -5 | 23* | 35* | 0
COc1cc2c(cc1OC)/C(=C/C(=O)c1ccc(OC)c([N+](=O)[O-])c1)NCC2 | 3 | -2 | 23 | . | -8 | 19* | 25* | 0
CCN1C(=O)/C(=C2/Sc3ccccc3N2CC)S/C1=N\c1ncn[nH]1 | 2 | 2 | -5 | 1 | -17 | 18* | 11 | 0
CO[C@H]1CN(C)C(=O)c2ccc(NS(=O)(=O)CC(F)(F)F)cc2OC[C@H](C)N(C)C[C@H]1C | . | . | 8[16.7 µM] | . | . | . | . | .
CN1CCn2cnc(C(=O)N3CCN(c4ccccc4)CC3)c2C1=O | -1 | -1 | 3 | . | -15 | 1 | . | .
COc1cccc(C(=O)/C=C/c2ccc(OCC#N)c(OC)c2)c1 | -8 | 2 | -25 | 1 | 16 | 20* | 1 | 0
C[C@H](CO)N1C[C@H](C)[C@H](CN(C)C(=O)Nc2ccc(C(F)(F)F)cc2)OCCCC[C@H](C)Oc2ccc(NC(=O)c3ccccc3)cc2C1=O | . | . | -14[16.7 µM] | . | . | . | . | .
COc1ccc(NC(=O)Nc2ccc3c(c2)C(=O)N([C@@H](C)CO)C[C@H](C)[C@H](CN(C)C(=O)NC2CCCCC2)OCCCC[C@H](C)O3)cc1 | . | . | 16[16.7 µM] | . | . | . | . | .
CCOc1ccc(-c2c[n+]3c(n2-c2ccccc2)CCCCC3)cc1 | -1 | -3 | 41 | 0 | -1 | 56* | 71* | 0
O=C(Nc1ccc(F)cc1)c1ccc(CN2CCc3ccccc3C2)cc1 | -2 | 0 | 4 | 4 | 17 | 103* | 104* | 0
O=CNc1cc(-c2ccccc2Oc2ccccc2)cn2c(-c3ccc(F)cc3)cnc12 | 0 | . | -45 | . | -9 | -4 | . | .
C[C@@H]1CN([C@@H](C)CO)C(=O)c2cc(N(C)C)ccc2O[C@@H](C)CCCCO[C@@H]1CN(C)S(=O)(=O)c1ccccc1 | . | . | 15[16.7 µM] | . | . | . | . | .
COc1cccc(Cn2nc(C(=O)O)c3ccccc3c2=O)c1 | 3 | 4 | -10 | 1 | -39 | 19* | 16* | 0
O=C(Nc1ccc(Cl)c(S(=O)(=O)N2CCOCC2)c1)c1ccncc1 | 1 | 2 | -7 | . | 9 | 43* | 7 | 0
COc1ccc(NS(=O)(=O)c2ccc(NC(=O)c3ccc(CN4CCOCC4)cc3)cc2)cc1 | -3 | -1 | 31 | 1 | 6 | 89* | 118* | -1
C[C@H](CO)N1C[C@H](C)[C@@H](CN(C)S(=O)(=O)c2ccc(F)cc2)Oc2ccc(NC(=O)Nc3ccc(F)cc3)cc2CC1=O | . | . | 6[16.7 µM] | . | . | . | . | .
Cc1cc(OCC(=O)NC2CC(C)(C)NC(C)(C)C2)c2c(C)cc(=O)oc2c1 | 1 | 7 | -1 | 1 | 2 | . | -2 | 0
COc1cccc(/C=C/C(=O)OCC(=O)Nc2nnc(-c3ccccc3)o2)c1OC | 1 | 3 | 1 | . | -18 | 13* | 2 | 1
COc1ccccc1CC(=O)N1CCCc2ccccc21 | 0 | -4 | . | 1 | -32 | . | 3 | 1
C[C@@H]1CN([C@H](C)CO)C(=O)c2cc(C#CC3(O)CCCC3)cnc2O[C@H]1CN(C)C | . | . | -1[16.7 µM] | . | . | . | . | .
COc1ccc(NC(=O)C2CCCN(S(C)(=O)=O)C2)cc1 (stereo not given) | 2 | 1 | -36 | 4 | 6 | -6 | . | .
Cc1cc(NC(=O)COc2ccc(C)c(C)c2)no1 | 1 | 1 | -27 | 4 | -27 | -8 | . | .
CC(Oc1ccccc1)c1nnc(N)s1 (stereo not given) | 1 | 4 | 5 | 0 | 25 | -8 | . | .
C[C@@H]1CN([C@@H](C)CO)C(=O)Cc2cc(NC(=O)Nc3ccccc3)ccc2O[C@H]1CN(C)S(=O)(=O)c1cccs1 | . | . | 1[16.7 µM] | . | . | . | . | .
SMILES | GAA850 FXN act | V-ATPase pHluor | HIV Env fusion | NR2E3 ag-1 | NR2E3 ag-2 | GalR3 antagonist | GalR3 conf | HEK-CNG parental
CCCc1nc(NCc2ccccc2)c(C#N)c2c1CCCC2 | 0 | 0 | 15 | -1 | -3 | 17* | 4 | 1
CCCC(=O)N(Cc1cc(=O)[nH]c2ccccc12)c1ccc(C)cc1C | 0 | 1 | 0 | . | -12 | -10 | . | .
C[C@@H]1CCCCO[C@@H](CN(C)CC2CC2)[C@@H](C)CN([C@H](C)CO)C(=O)c2cc(NC(=O)c3ccncc3)ccc2O1 | . | . | -9[16.7 µM] | . | . | . | . | .
COc1ccc(NC(=O)N[C@@H]2CC[C@H](CCNC(=O)c3ccccc3F)O[C@H]2CO)cc1 | . | . | 11[16.7 µM] | . | . | . | . | .
COc1ccc(-c2cnc3c(NC=O)cc(-c4ccc(F)cc4)cn23)cc1OC | -2 | . | -75 | . | 13 | 15* | 21* | 1
CN(C)C(CNC(=O)c1ccc(Cl)c(S(=O)(=O)N2CCCCCC2)c1)c1ccccc1 (stereo not given) | -4 | 0 | 13 | -2 | 10 | 71* | 88* | 1.3*
COc1ccc(CNc2nc(S(=O)(=O)c3ccccc3)c(Cl)s2)cc1OC | -1 | 6 | 35 | 0 | -8 | 85* | -5 | 0
C[C@@H]1CCCCO[C@H](CN(C)C(=O)NC2CCCCC2)[C@H](C)CN([C@@H](C)CO)C(=O)c2cc(NC(=O)Cc3ccccc3)ccc2O1 | . | . | 14[16.7 µM] | . | . | . | . | .
O=C(Nc1ccc(S(=O)(=O)Nc2ccc(F)cc2)cc1)c1ccc(CN2CCOCC2)cc1 | -3 | 7 | 12 | -2 | 13 | 67* | 109* | -1
C[C@@H]1CN([C@@H](C)CO)C(=O)c2cccc(NS(=O)(=O)c3ccc(F)cc3)c2O[C@H]1CN(C)C(=O)Nc1ccccc1 | . | . | 10[16.7 µM] | . | . | . | . | .
